Experiment: Toxicity liver stage against HepG2, at 10uM
Format: cell-based
Parameters: test concentration 10 uM, cell line HepG2-A16-CD81EGFP
Details: human, HepG2-A16-CD81EGFP cells; read-out: INHIBITION
Outline: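 Uninfected HepG2-A16-CD81EGFP cells, 3 × 10^3 per well, 1536-well, plated on prespotted compound at 10 μM final, parasite-free screening media added to match infected plates; puromycin 10 μM positive, DMSO 0.5% negative; run in parallel with 48 h PbLuc assay at 37 °C, 5% CO2; viability by CellTiter-Glo luminescence, normalized to controls.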

Compound	cytotoxicity at 10 µM [%]
Cn1c(=O)c2c(n3ncnc13)NC(=O)CC2c1cccc(F)c1 (stereo not drawn)	2.05
Cc1ccc(C(=O)N(C)CC(=O)NCC(F)(F)F)cn1	-4.46
CO[C@@H]1CN(c2ccccc2)S(=O)(=O)[C@@]12CCN(Cc1cncs1)C2	5.63
CO[C@H]1CN(c2ccccc2)S(=O)(=O)[C@@]12CCN(Cc1ccccc1)C2	-4.86
O=S(=O)(Nc1cnc(N2CCOCC2)nc1)c1ccc(Cl)cc1	-5.82
O=C(NCC1CCCCC1)c1nnn(-c2ccc(Br)cc2)n1	-0.895
COC1(CNS(=O)(=O)c2ccccc2Br)CCSC1 (stereo not drawn)	-8.26
Cn1cnnc1S(=O)(=O)C1CCN(C(=O)c2cccs2)CC1	6.03
CCn1ncc2c1C(COC)CN(Cc1ccc(OC)cc1)C2 (stereo not drawn)	11.4
Cc1nc(CN2C[C@@H]3OCCN(c4ncc(F)cn4)[C@@H]3C2)cs1	-8.52
CN(C)C(=O)N1Cc2nnn(C)c2C(COCC2CC2)C1 (stereo not drawn)	-10.7
CN1CCc2c1nc1c(c2N)CCC1	0.0371
Cc1nn(C)c2c(NCc3ccccn3)ncnc12	-5.2
O=S(=O)(c1ccc(F)c(F)c1)n1cc(Cl)cn1	4.66
Cc1sc(NC(=O)CCC(=O)O)c(C(N)=O)c1-c1ccc(Cl)cc1Cl	15.6
CN1CC(=O)N(c2cccnc2)Cc2c(NC3CC3)ncnc21	5.28
Cc1cc(C(=O)NCc2ccc(F)cc2)c2c(C3CCNC3)noc2n1 (stereo not drawn)	7.08
O=C(c1ccc(Cl)cc1)N1CCC(N2CCOC2=O)CC1	7.72
N#CCCN1CCN(S(=O)(=O)c2ccc(Cl)s2)CC1	14.7
O=C(NCCN1CCOCC1)c1cnc(-c2ccccc2F)s1	0.277
Cc1ccc(C(=O)NS(=O)(=O)Cc2ccc(F)cc2)cc1S(C)(=O)=O	-7.36
Cc1cc(C)c(S(N)(=O)=O)cc1C(=O)NCCN1CCCCC1	-5.52

Compound	cytotoxicity at 10 µM [%]
CN(C(=O)OC(C)(C)C)C1CCN(C(=O)c2cc(Cl)c[nH]2)C1 (stereo not drawn)	2.5
Cc1ccc(C(=O)NCc2cc(F)ccc2N2CCCN(C)CC2)o1	-9.7
CN(C)CCN(C)S(=O)(=O)Cc1ccc(Br)cc1	0.936
COc1cc(NC2CCCN(c3ncccc3C#N)C2)cc(OC)c1 (stereo not drawn)	-9.25
CC(C(=O)N1CCN(C(=O)c2ccc(F)cc2F)CC1)n1ccnc1 (stereo not drawn)	1.63
Cc1ccc(C(=O)N2CCN(C(=O)C(C)n3ccnc3)CC2)cc1F (stereo not drawn)	3.72
Cc1cc(C(=O)NC2=NCCS2)c(C)n1-c1ccccn1	6.25
c1cc(CN2CCc3cncnc3C2)c2c(c1)OCCO2	-3.67
Cc1nn(CC(C)C)c(N(C)C)c1CNCCCNS(C)(=O)=O	1.73
CC(NC(=O)c1cccs1)C(=O)NS(=O)(=O)c1ccc(C#N)cc1 (stereo not drawn)	5.11
Cc1noc(CCCNS(=O)(=O)N2CCCC2c2ccco2)n1 (stereo not drawn)	-7.88
Cn1cccc1-c1nnc(C2(c3ccc4c(c3)OCO4)CCOCC2)o1	20.3
CNC(=O)C1CCCN(C(=O)OC)C1 (stereo not drawn)	-6.06
CCCN1CCC(N2CCN(c3cc(C)nc(COC)n3)CC2)CC1	-0.332
CSCCN1C(=O)CC(C)(c2ccc(Br)cc2)C1=O (stereo not drawn)	-8.98
CC(=O)c1ccc(Cl)c(Cl)c1OCC(=O)NCC(F)(F)F	-1.2
c1cnc(N2CCO[C@H]3CN(CC4CCCC4)C[C@H]32)cn1	-101
O=C1N(c2ccsc2)CCC12CCCN(c1ccccn1)C2 (stereo not drawn)	-103
CC(=O)N1CCC2(CCN(CC3CCOC3)C2)CC1 (stereo not drawn)	-95
O=C(c1cccnc1)N1C[C@@H]2CN(CCN3CCCC3)C(=O)[C@@H]2C1	-113
O=C(Cc1ccco1)N1C[C@H]2CCC[C@@]2(COc2cccnc2)C1	-109
O=C(C1=CCCC1)N1C[C@@H]2COC[C@]2(COCc2ccncc2)C1	-96.4

Compound	cytotoxicity at 10 µM [%]
Cn1cc(C2COC3(CCN(C(=O)c4ccn(C)n4)CC3)C2)cn1 (stereo not drawn)	-66.5
CN(C)C(=O)NC1COC2(CCN(Cc3ccc(N(C)C)cc3)CC2)C1 (stereo not drawn)	-77
CN(C)C(=O)NC1COC2(CCN(C(=O)Nc3ccccc3)CC2)C1 (stereo not drawn)	0.179
O=C1CCC2(CCNCC2)CN1Cc1nnc2ccccn12	-0.949
CS(=O)(=O)NC1CCN(CCOCc2ccccc2)CC1	2.84
Cc1cc(CNC(=O)c2cc(COc3cncc(Cl)c3)on2)n[nH]1	16.1
CCN1CC(c2ccccc2)CC2(CCN(Cc3ncc[nH]3)CC2)C1 (stereo not drawn)	8.25
CN(Cc1nc(Cc2cccc(C(F)(F)F)c2)no1)CC1CCCCO1 (stereo not drawn)	3.64
Cc1nccn1CCCN1CCCC(c2nccn2CC2CCC2)C1 (stereo not drawn)	-13.7
Cc1cc(NC(C)Cc2cccs2)n2nccc2n1 (stereo not drawn)	1.22
CS(=O)(=O)c1cnc(CC2CC2)nc1C1CCCNC1 (stereo not drawn)	-33.5
Cc1cc(C)n(C2CCN(c3ncnc4c3CCNCC4)C2)n1 (stereo not drawn)	7.82
Cc1c(Cl)cc(C(=O)NCCc2ncnn2C)cc1Cl	6.07
O=C(C1CNCCN1C(=O)CCc1cccnc1)N1CCOCC1 (stereo not drawn)	4.82
Nc1nc(Cn2ccnc2-c2cc(CN3CCCC3)cs2)cs1	1.4
CCN(Cc1cnc(NCc2ccccc2)nc1)C1CCS(=O)(=O)C1 (stereo not drawn)	-15.3
CCC(=O)N1CCC(n2cc(C(C)(C)O)nn2)CC1	3.92
CN(Cc1ncc[nH]1)c1nc(-c2ccccn2)nc2c1CCNCC2	-0.796
C=C(C)CNCC1(O)CCCN(Cc2ccc(F)c(F)c2)C1=O (stereo not drawn)	-1.12
COc1cc(-c2cc(NC3CCCC3)nc3[nH]ccc23)nc(N)n1	10.2
Cc1[nH]c(-c2ccccc2)nc1C(=O)N1CCC2(CCCO2)CC1	2.8
Cc1nc(N2CCC(C(O)c3nccn3C)CC2)c2nc(C)oc2n1 (stereo not drawn)	-2.22

Compound	cytotoxicity at 10 µM [%]
CCCN(Cc1nccn1C)C(=O)c1cc(C)nc(C)n1	2.37
Cc1cnn(C(C)C2CC2)c1NC(=O)c1ccco1 (stereo not drawn)	-1.19
O=C(CCC(F)(F)F)N1CCN(Cc2ccncc2)[C@@H]2CS(=O)(=O)C[C@@H]21	-2.11
COc1ccc(C(=O)C2CCCN(c3cc(C#N)ccn3)C2)cc1OC (stereo not drawn)	-0.312
Cc1cc(-c2nn(C)c(Cl)c2CN2CCOCC(O)C2)no1 (stereo not drawn)	-14.8
Cn1cc(CN2CC[C@@H]3[C@@H](CCC(=O)N3CCC3=CCCCC3)C2)cn1	-8.68
CCc1cc(C(F)(F)F)c2c(C)nn(CC(=O)O)c2n1	0.77
CC1CCCCN1c1nc2c(c(=O)[nH]1)CCN(Cc1cccnc1)C2 (stereo not drawn)	-6.15
CN(c1ccncn1)C1CC2(CCN(C(=O)c3cccs3)C2)C1 (stereo not drawn)	-5.05
CCc1ncc2c(n1)CN(Cc1nnc(Cc3ccccc3)o1)CC2	-3.04
Cc1occc1C(=O)N1CCCN(Cc2nccn2C(C)C)CC1	-9.24
O=C(NCc1nn(-c2ccccc2)c2c1CCC2)NC1CCC(O)CC1 (stereo not drawn)	-7.75
Cn1cc(C2CCCN2Cc2csc(C3CCCC3)n2)cn1 (stereo not drawn)	8.3
Clc1ccccc1-c1nnc(CNCCn2cccn2)o1	1.4
Cc1cc(CN(C)C(=O)c2ccc(OC(C)C)nc2)no1	-15.3
COc1ccc(C(=O)N2CCC(Nc3ccc(C)nn3)CC2)cc1	-8.51
COCc1nc(C(=O)N2CCCC2c2cccs2)cs1 (stereo not drawn)	-5.16
CCc1nnc2n1CCN(C(=O)c1cc(Br)c[nH]1)C2	-7.93
CCc1nc(C2CCCN(C(=O)c3cn(C)nc3C)C2)no1 (stereo not drawn)	-14.5
Cn1ccc(CN2CCC(NC(=O)Cc3ccccc3)CC2)cc1=O	-9.75
O=C1CCC(C(=O)NCc2nn(-c3ccccc3)c3c2CCC3)CN1 (stereo not drawn)	-10.1
O=C(NCc1nn(-c2ccccc2)c2c1CCC2)N1CCSCC1	-4.89

Compound	cytotoxicity at 10 µM [%]
Cc1cc(CN2CCC(c3ccnn3CCO)CC2)no1	-11.2
O=C(NCCN1CCOCC1)c1n[nH]c(=O)c2ccccc12	0.376
CC(O)CN1CCN(C(=O)c2ccc(Cn3cccn3)cc2)CC1 (stereo not drawn)	-1.45
O=C(O)c1ccc(S(=O)(=O)Nc2ccc(Cl)c(F)c2)c(F)c1	-14.3
CCN1CCC(NC(=O)CN2CCc3c(ncn3C)C2)CC1	1.85
CCN(Cc1ccc2c(c1)OCCO2)C(=O)NCc1cc[nH]n1	1.54
CCc1nc(CN2CCCN(C(=O)CCSC)CC2)cs1	-5.41
Cc1noc([C@@H]2C[C@H]3CN(Cc4ccc5c(c4)OCO5)C[C@H]3O2)n1	-113
Cc1cccc(CN2CCC3(CCN(Cc4ccccn4)C3)C2=O)c1 (stereo not drawn)	12
O=C1CC[C@H]2[C@H](CCN2Cc2ccccn2)N1CC1CCOCC1	3.59
CC(C)N1CCc2c(C(=O)N3CCOCC3)nn(C)c2C1	-105
COc1cccc(C(=O)N2CC[C@@H]3[C@H](CC2)N(C)CCS3(=O)=O)c1	-129
O=C([C@@H]1C[C@@H]2CCN(c3cccc(F)c3)C[C@H]2O1)N1CCCC1	-1.34
Cc1nn(C)c(Cl)c1CNCc1cccnc1N1CCOCC1	-4.17
CN(C)CCO[C@@H]1CC[C@H]2[C@H]1OCCN2C(=O)c1ccc(F)cc1	-7.1
c1cncc(-c2nnn3c2COCC(CNCC2CCOCC2)C3)c1 (stereo not drawn)	-75.4
CC(C)CN1C[C@H]2CCN(Cc3cccnc3)CC[C@H]2S1(=O)=O	-1.8
O=C(NC1CCC1)[C@@H]1CC[C@@H]2[C@@H](CCN2CCc2ccccc2)O1	-127
Cc1noc(C)c1CN1C[C@@H]2COC[C@@H](CC(=O)N3CCCCO3)[C@@H]2C1	-72.4
CN1C[C@@H]2C[C@H](C(=O)Nc3cccnc3)[C@H](C1)O2	-71.1

Source: ChEMBL document CHEMBL4513216, “Probing the Open Global Health Chemical Diversity Library for Multistage-Active Starting Points for Next-Generation Antimalarials” (ACS Infect Dis, 2020)
